Measurements from ChEMBL document CHEMBL3425458, “Design, synthesis and antitumor activity of triterpenoid pyrazine derivatives from 23-hydroxybetulinic acid” (Eur J Med Chem, 2015).

Experiments:
[1] = test system: B16; assay: In vivo antitumor activity against mouse B16 cells xenografted in mouse assessed as tumor growth inhibitory ratio at 30 mg/kg, ip administered after 7 days of tumor transplantation measured at 25th day after tumor inoculation; type: functional; conditions: 168 h, route intraperitoneal
[2] = test system: Mus musculus; assay: Toxicity against mouse xenografted with mouse B16 cells assessed as body weight at 30 mg/kg, ip administered after 7 days of tumor transplantation (reference value: 18.2 to 18.3 gms); type: organism-based; design: dose 30 mg/kg, route intraperitoneal; conditions: in vivo, 168 h
[3] = test system: H22; assay: In vivo antitumor activity […] cells xenografted in mouse assessed as tumor growth inhibitory ratio at 30 mg/kg, ip administered after 7 days of tumor transplantation measured at 25th day after tumor inoculation; type: functional; conditions: 168 h, route intraperitoneal
Outline: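 Mice bearing H22 liver cancer, 10 per group. Test article at 30 mg/kg ip. Vehicle 0.5 mL/mouse iv. Cyclophosphamide 30 mg/kg iv as positive control. Tumor weight recorded to give tumor inhibitory ratio.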

[4] = test system: Mus musculus; assay: Toxicity against mouse xenografted […] cells assessed as body weight at 30 mg/kg, ip administered after 7 days of tumor transplantation (reference value: 18.1 to 18.6 gms); type: organism-based; design: dose 30 mg/kg, route intraperitoneal; conditions: in vivo, 168 h
Outline: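 H22 liver cancer-bearing mice, 10 per group at start and end. Test article given ip at 30 mg/kg, with a vehicle group (0.5 mL/mouse, iv). Body weight was recorded at start and at end, alongside tumor weight.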

[5] = Antiproliferative activity against human SF763 cells assessed as growth inhibition after 72 hrs by MTT assay; type: functional, cell-based; conditions: SF763, 72 h
Outline: (§1)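 Values are mean ± S.D. from three different experiments, each performed in triplicate.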

[6] = test system: HeLa; assay: Antiproliferative activity against human HeLa cells assessed as growth inhibition after 72 hrs by MTT assay; type: functional, cell-based
Outline: (§2)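 IC50 is the concentration inhibiting 50% cell growth. Values are mean ± S.D. from three different experiments, each performed in triplicate.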

[7] = test system: B16; assay: Antiproliferative activity against mouse B16 cells assessed as growth inhibition after 72 hrs by MTT assay; type: functional, cell-based; conditions: B16, 72 h; outline: as §2
[8] = Antiproliferative activity against human HL60 cells assessed as growth inhibition after 72 hrs by MTT assay; type: functional, cell-based; conditions: HL-60, 72 h; outline: as §1
[9] = Antiproliferative activity against human Bel7402 cells assessed as growth inhibition after 72 hrs by MTT assay; type: functional, cell-based; conditions: Bel-7402, 72 h; outline: as §2

Compound	inhibition in vivo at 30 mg/kg [1] [%]	Activity [2] [g]	inhibition in vivo at 30 mg/kg [3] [%]	Activity [4] [g]	IC50 [5] [µM]	IC50 [6] [µM]	IC50 [7] [µM]	IC50 [8] [µM]	IC50 [9] [µM]
C=C(C)[C@@H]1CC[C@]2(C(=O)O)CC[C@]3(C)[C@H](CC[C@@H]4[C@@]5(C)CC[C@H](O)[C@@](C)(CO)[C@@H]5CC[C@]43C)[C@@H]12	32.4	26.7	27.8	26.1					
C=C(C)[C@@H]1CC[C@]2(C(=O)OCc3ccccc3)CC[C@]3(C)[C@H](CC[C@@H]4[C@@]5(C)Cc6nccnc6[C@@](C)(CO)[C@@H]5CC[C@]43C)[C@@H]12					9.54	12.8	8.56	18.9	10.1
C=C(C)[C@@H]1CC[C@]2(C(=O)O)CC[C@]3(C)[C@H](CC[C@@H]4[C@@]5(C)Cc6nccnc6[C@@](C)(COC(C)=O)[C@@H]5CC[C@]43C)[C@@H]12					11.1	14.6	9.9	20.4	16.8
C=C(C)[C@@H]1CC[C@]2(C(=O)O)CC[C@]3(C)[C@H](CC[C@@H]4[C@@]5(C)Cc6nccnc6[C@@](C)(CO)[C@@H]5CC[C@]43C)[C@@H]12					15.4	19.6	14.9	24.1	19.1
C=C(C)[C@@H]1CC[C@]2(C(=O)OCC)CC[C@]3(C)[C@H](CC[C@@H]4[C@@]5(C)Cc6nccnc6[C@@](C)(CO)[C@@H]5CC[C@]43C)[C@@H]12					10	15.1	9.97	22.5	14.8
C=C(C)[C@@H]1CC[C@]2(C(=O)OCCO)CC[C@]3(C)[C@H](CC[C@@H]4[C@@]5(C)Cc6nccnc6[C@@](C)(CO)[C@@H]5CC[C@]43C)[C@@H]12					13.5	20.7	13.1	23.6	17.4
C=CCOC(=O)[C@]12CC[C@@H](C(=C)C)[C@@H]1[C@H]1CC[C@@H]3[C@@]4(C)Cc5nccnc5[C@@](C)(CO)[C@@H]4CC[C@@]3(C)[C@]1(C)CC2					8.62	11	8.98	19.1	11.9
C=C(C)[C@@H]1CC[C@]2(C(=O)OCC(=O)OCC)CC[C@]3(C)[C@H](CC[C@@H]4[C@@]5(C)Cc6nccnc6[C@@](C)(CO)[C@@H]5CC[C@]43C)[C@@H]12					13.1	17	11.3	23.6	17
C=C(C)[C@@H]1CC[C@]2(C(=O)OCc3ccc(-c4ccccc4C#N)cc3)CC[C@]3(C)[C@H](CC[C@@H]4[C@@]5(C)Cc6nccnc6[C@@](C)(CO)[C@@H]5CC[C@]43C)[C@@H]12					5.63	9.32	7.15	11.7	9.37
C=C(C)[C@@H]1CC[C@]2(C(=O)O[C@@H]3O[C@H](CO)[C@@H](O)[C@H](O)[C@H]3O)CC[C@]3(C)[C@H](CC[C@@H]4[C@@]5(C)Cc6nccnc6[C@@](C)(CO)[C@@H]5CC[C@]43C)[C@@H]12					11	15.9	12.8	21.1	17.7
C=C(C)[C@@H]1CC[C@]2(C(=O)OCC(=O)O)CC[C@]3(C)[C@H](CC[C@@H]4[C@@]5(C)Cc6nccnc6[C@@](C)(CO)[C@@H]5CC[C@]43C)[C@@H]12					8.86	10.1	9.41	19.5	13.1
C=C(C)[C@@H]1CC[C@]2(C(=O)NCC(=O)OC)CC[C@]3(C)[C@H](CC[C@@H]4[C@@]5(C)Cc6nccnc6[C@@](C)(COC(C)=O)[C@@H]5CC[C@]43C)[C@@H]12					9.26	10.9	8.08	14.7	11.1
C=C(C)[C@@H]1CC[C@]2(C(=O)OCCO)CC[C@]3(C)[C@H](CC[C@@H]4[C@@]5(C)Cc6nccnc6[C@@](C)(COC(C)=O)[C@@H]5CC[C@]43C)[C@@H]12					13	17.5	12.1	22.2	15.7
C=C(C)[C@@H]1CC[C@]2(C(=O)Oc3ccc(C#N)cc3)CC[C@]3(C)[C@H](CC[C@@H]4[C@@]5(C)Cc6nccnc6[C@@](C)(COC(C)=O)[C@@H]5CC[C@]43C)[C@@H]12					5.77	7.91	6.02	10.2	8.09
O=P1(N(CCCl)CCCl)NCCCO1 (centres undefined) [CYCLOPHOSPHAMIDE ANHYDROUS]			53.7	25.7					
COc1cccc2c1C(=O)c1c(O)c3c(c(O)c1C2=O)C[C@@](O)(C(=O)CO)C[C@@H]3O[C@H]1C[C@H](N)[C@H](O)[C@H](C)O1 [DOXORUBICIN]									0.22
O=c1[nH]cc(F)c(=O)[nH]1 [FLUOROURACIL]	70.3	26.2							
